According to ChEMBL document CHEMBL1157017, “Synthesis and pharmacological evaluation of new 5-(cyclo)alkyl-5-phenyl- and 5-spiroimidazolidine-2,4-dione derivatives. Novel 5-HT1A receptor agonist with potential antidepressant and anxiolytic activity” (Eur J Med Chem, 2010):
Activity calls are given as the source filed them. The calls are words filed in the database; no cut-off is given here.

Assays:
[1] = biological target: T1, 5-hydroxytryptamine receptor 1A (Rattus norvegicus) (UniProt P19327); assay: Antagonist activity at postsynaptic 5HT1A receptor in rat brain cerebral cortex at 20 ug/ml; format: functional, tissue-based; details: filed as antagonist
T1 sequence (whole entry): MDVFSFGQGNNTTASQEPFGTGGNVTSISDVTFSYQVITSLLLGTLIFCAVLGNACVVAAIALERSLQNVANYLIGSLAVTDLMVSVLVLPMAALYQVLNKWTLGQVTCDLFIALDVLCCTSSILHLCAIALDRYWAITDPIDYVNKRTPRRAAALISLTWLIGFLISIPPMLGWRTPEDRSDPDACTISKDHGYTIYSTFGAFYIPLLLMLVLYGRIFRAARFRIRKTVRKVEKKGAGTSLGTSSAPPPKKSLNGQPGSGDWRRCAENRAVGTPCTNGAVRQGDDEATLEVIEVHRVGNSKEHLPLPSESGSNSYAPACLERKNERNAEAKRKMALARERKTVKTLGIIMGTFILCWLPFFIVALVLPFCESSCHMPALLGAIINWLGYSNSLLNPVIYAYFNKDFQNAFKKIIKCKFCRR

[2] = biological target: T2, 5-hydroxytryptamine receptor 1A (Rattus norvegicus, UniProt P19327); assay: Displacement of [3H]8OH-DPAT from 5HT1A in rat brain cerebral cortex; format: tissue-based
T2 sequence (P19327 whole entry): T1 sequence (whole entry)
In short: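 Rat cerebral cortex membranes (9 mg wet weight) in 50 mM Tris-HCl pH 7.7 with pargyline, CaCl2 and 0.1% ascorbic acid. Incubated 15 min at 37 °C with 1 nM [3H]-8-OH-DPAT and compound at 10^-10–10^-4 M. Nonspecific binding defined with serotonin. GF/B filtration and scintillation counting, in duplicate, with iterative curve fitting.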

[3] = biological target: 5-hydroxytryptamine receptor 2A (Rattus norvegicus, UniProt P14842); assay: Displacement of [3H]ketanserin from 5HT2A in rat brain cerebral cortex; format: tissue-based
In short: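 Rat cerebral cortex membranes in 50 mM Tris-HCl pH 7.7 were incubated 20 min at 37 °C with 0.6 nM [3H]-ketanserin and compound at 10^-10–10^-4 M. Mianserin served as displacer. Filtration through GF/B, scintillation counting, in duplicate, with iterative curve fitting.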

Mus musculus [4] = assay: Anxiolytic-like activity in Swiss albino mouse assessed as number of punished crossing at 10 mg/kg, ip after 60 mins by four-plate test (RVb = 3.8 +/- 0.2); format: functional; details: route intraperitoneal
[5] = biological target: T1, 5-hydroxytryptamine receptor 1A (Rattus norvegicus); assay: Antagonist activity at presynaptic 5HT1A receptor in rat brain cerebral cortex at 20 ug/ml; format: functional, tissue-based; details: filed as antagonist
Mus musculus [6] = assay: Anxiolytic-like activity in Swiss albino mouse assessed as number of punished crossing at 20 mg/kg, ip after 60 mins by four-plate test (RVb = 3.8 +/- 0.2); format: functional; details: route intraperitoneal
Mus musculus [7] = assay: Anxiolytic-like activity in Swiss albino mouse assessed as number of punished crossing at 30 mg/kg, ip after 60 mins by four-plate test (RVb = 3.8 +/- 0.2); format: functional; details: route intraperitoneal
D(2) dopamine receptor = D(2) dopamine receptor (Rattus norvegicus, UniProt P61169); assay: Displacement of [3H]spiperone from dopamine D2 receptor in rat brain striatum
[8] = biological target: 5-hydroxytryptamine receptor 2A (Rattus norvegicus) (UniProt P14842); assay: Antagonist activity at postsynaptic 5HT2A receptor in rat brain cerebral cortex at 20 ug/ml; format: functional, tissue-based; details: filed as antagonist
[9] = biological target: T1, 5-hydroxytryptamine receptor 1A (Rattus norvegicus); assay: Agonist activity at presynaptic 5HT1A receptor in rat brain cerebral cortex at 20 ug/ml; format: functional, tissue-based; details: filed as agonist
Mus musculus [10] = assay: […] in Swiss albino mouse assessed as number of […] crossing of the light beam during 6 mins at 20 mg/kg, ip measured after 30 mins postdose […] (RVb = 107.1 +/- 8.5); format: functional; details: route intraperitoneal
Mus musculus [11] = assay: […] in Swiss albino mouse assessed as number of […] crossing of the light beam during 30 mins at 10 mg/kg, ip measured after 30 mins postdose […] (RVb = 249.2 +/- 21); format: functional; details: route intraperitoneal
Mus musculus [12] = assay: Anxiolytic-like activity in Swiss albino mouse assessed as number of punished crossing at 5 mg/kg, ip after 30 mins by four-plate test (RVb = 3.8 +/- 0.2); details: route intraperitoneal
Mus musculus [13] = assay: Antidepressant-like activity in Swiss mouse assessed as immobilization time at 5 mg/kg, ip after 30 mins by forced swim test (RVb = 181.4 +/- 4.9 s); format: functional; details: route intraperitoneal
Mus musculus [14] = assay: Antidepressant-like activity in Swiss mouse assessed as immobilization time at 20 mg/kg, ip after 30 mins by forced swim test (RVb = 181.4 +/- 4.9 s); format: functional; details: route intraperitoneal
Mus musculus [15] = assay: Antidepressant-like activity in Swiss mouse assessed as immobilization time at 10 mg/kg, ip after 30 mins by forced swim test (RVb = 181.4 +/- 4.9 s); format: functional; details: route intraperitoneal
Mus musculus [16] = assay: Anxiolytic-like activity in Swiss albino mouse assessed as number of punished crossing of the light beam during 6 mins at 10 mg/kg, ip measured after 30 mins postdose (RVb = 107.1 +/- 8.5); details: route intraperitoneal
Mus musculus [17] = assay: […] in Swiss albino mouse assessed as number of […] crossing of the light beam during 30 mins at 20 mg/kg, ip measured after 30 mins postdose […] (RVb = 249.2 +/- 21); format: functional; details: route intraperitoneal
[18] = biological target: T1, 5-hydroxytryptamine receptor 1A (Rattus norvegicus); assay: Agonist activity at postsynaptic 5HT1A receptor in rat brain cerebral cortex at 20 ug/ml; format: functional, tissue-based
Mus musculus [19] = assay: Anxiolytic-like activity in Swiss albino mouse assessed as number of punished crossing at 30 mg/kg, ip after 60 mins by four-plate test (RVb = 4.2 +/- 0.4); format: functional; details: route intraperitoneal
Mus musculus [20] = assay: Anxiolytic-like activity in Swiss albino mouse assessed as number of punished crossing at 20 mg/kg, ip after 60 mins by four-plate test (RVb = 4.2 +/- 0.4); format: functional; details: route intraperitoneal
Mus musculus [21] = assay: Anxiolytic-like activity in Swiss albino mouse assessed as number of punished crossing at 10 mg/kg, ip after 60 mins by four-plate test (RVb = 4.2 +/- 0.4); format: functional; details: route intraperitoneal
[22] = Agonist activity at presynaptic 5HT1A receptor in brain cerebral cortex at 20 ug/ml
Mus musculus [23] = assay: […] in Swiss albino mouse assessed as number of […] crossing of the light beam during 30 mins at 20 mg/kg, ip measured after 30 mins postdose […] (RVb = 210.7 +/- 17.7); format: functional; details: route intraperitoneal
Mus musculus [24] = assay: […] in Swiss albino mouse assessed as number of […] crossing of the light beam during 6 mins at 10 mg/kg, ip measured after 30 mins postdose […] (RVb = 94.8 +/- 4.1); format: functional; details: route intraperitoneal
Mus musculus [25] = assay: Antidepressant-like activity in Swiss mouse assessed as immobilization time at 10 mg/kg, ip after 30 mins by forced swim test (RVb = 167.1 +/- 6.7 s); format: functional; details: route intraperitoneal
Mus musculus [26] = assay: […] in Swiss albino mouse assessed as number of […] crossing of the light beam at 20 mg/kg, ip measured after 30 mins postdose […] (RVb = 94.8 +/- 4.1); details: route intraperitoneal
Mus musculus [27] = assay: Antidepressant-like activity in Swiss mouse assessed as immobilization time at 20 mg/kg, ip after 30 mins by forced swim test (RVb = 167.1 +/- 6.7 s); format: functional; details: route intraperitoneal
Mus musculus [28] = assay: […] in Swiss albino mouse assessed as number of […] crossing of the light beam during 30 mins at 10 mg/kg, ip measured after 30 mins postdose […] (RVb = 210.7 +/- 17.7); format: functional; details: route intraperitoneal

D(2) dopamine receptor, sequence (P61169 whole entry): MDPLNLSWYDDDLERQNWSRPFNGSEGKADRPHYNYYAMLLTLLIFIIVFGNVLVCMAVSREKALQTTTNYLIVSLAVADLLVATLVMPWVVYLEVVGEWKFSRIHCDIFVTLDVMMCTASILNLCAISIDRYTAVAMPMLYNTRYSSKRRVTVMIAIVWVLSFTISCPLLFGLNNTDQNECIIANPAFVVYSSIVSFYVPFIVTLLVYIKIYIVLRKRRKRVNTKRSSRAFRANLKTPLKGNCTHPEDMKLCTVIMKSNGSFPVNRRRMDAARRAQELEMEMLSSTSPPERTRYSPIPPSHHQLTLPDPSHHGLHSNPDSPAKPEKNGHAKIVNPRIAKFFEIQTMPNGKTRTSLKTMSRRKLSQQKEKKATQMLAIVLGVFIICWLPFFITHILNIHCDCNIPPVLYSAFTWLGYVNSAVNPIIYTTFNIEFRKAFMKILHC
5-hydroxytryptamine receptor 2A, sequence (P14842 whole entry): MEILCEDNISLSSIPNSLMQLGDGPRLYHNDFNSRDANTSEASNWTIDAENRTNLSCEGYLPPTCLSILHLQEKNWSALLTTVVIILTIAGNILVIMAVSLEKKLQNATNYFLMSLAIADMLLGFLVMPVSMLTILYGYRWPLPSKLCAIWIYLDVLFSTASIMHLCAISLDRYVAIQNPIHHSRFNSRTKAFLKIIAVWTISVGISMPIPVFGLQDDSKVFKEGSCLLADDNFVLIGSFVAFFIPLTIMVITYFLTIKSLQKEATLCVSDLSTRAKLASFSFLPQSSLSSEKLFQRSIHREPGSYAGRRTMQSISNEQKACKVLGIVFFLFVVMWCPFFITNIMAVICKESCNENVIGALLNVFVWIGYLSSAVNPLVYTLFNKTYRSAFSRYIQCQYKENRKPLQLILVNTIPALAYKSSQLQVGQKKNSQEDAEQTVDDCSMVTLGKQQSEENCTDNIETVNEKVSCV
5-hydroxytryptamine receptor 2A (Rattus norvegicus), sequence (P14842 whole entry): as above

| Structure (SMILES) | Activity [1] | Ki [2] [µM] | Ki [3] [µM] | Ki (D(2) dopamine receptor) [µM] | Activity [8] | Activity [9] | further results |
| --- | --- | --- | --- | --- | --- | --- | --- |
| O=C1NC(c2ccccc2)(C2CC2)C(=O)N1CCCN1CCN(c2cccc(Cl)c2)CC1 (racemic) | Antagonist | 0.013 | 0.078 | – | – | – | Activity (Mus musculus [4]): 3.8; Activity [5]: Antagonist; Activity (Mus musculus [6]): 3.9; Activity (Mus musculus [7]): 3.7 |
| O=C1NC2(CCc3ccccc32)C(=O)N1CCCN1CCN(c2ccccc2)CC1 (racemic) | – | 0.098 | 0.03 | 15.6 | Antagonist | – | – |
| COc1ccccc1N1CCN(CCCN2C(=O)NC3(CCc4ccccc43)C2=O)CC1 (racemic) | Antagonist | 0.049 | 0.653 | – | – | Agonist | – |
| O=C1NC2(CCCc3ccccc32)C(=O)N1CCCN1CCN(c2cccc(Cl)c2)CC1 (racemic) | – | 0.35 | 0.035 | 1.8 | Antagonist | – | – |
| CC1(c2ccccc2)NC(=O)N(CCCN2CCN(c3ccccc3)CC2)C1=O (racemic) | – | 0.457 | 0.069 | – | – | – | – |
| O=C1NC2(CCCc3ccccc32)C(=O)N1CCCN1CCN(c2ccccc2)CC1 (racemic) | – | 0.088 | 0.025 | 0.675 | Antagonist | – | – |
| COc1ccccc1N1CCN(CCCN2C(=O)NC3(CCCc4ccccc43)C2=O)CC1 (racemic) | – | 0.023 | 0.284 | – | – | Agonist | Activity (Mus musculus [10]): 111.6; Activity (Mus musculus [11]): 212.9; Activity (Mus musculus [12]): 3.9; Time (Mus musculus [13]): 161.2 s; Activity (Mus musculus [4]): 5.9; Activity (Mus musculus [6]): 4.4; Time (Mus musculus [14]): 103.1 s; Time (Mus musculus [15]): 121.4 s; Activity (Mus musculus [16]): 110; Activity (Mus musculus [17]): 225.3; Activity ([18]; filed as agonist): Agonist |
| COc1ccccc1N1CCN(CCCN2C(=O)NC(C)(c3ccccc3)C2=O)CC1 (racemic) | – | 0.047 | 0.73 | – | – | Agonist | Activity [18]: inactive |
| O=C1NC2(CCc3ccccc32)C(=O)N1CCCN1CCN(c2cccc(Cl)c2)CC1 (racemic) | Antagonist | 0.038 | 0.053 | 6.2 | Antagonist | Agonist | Activity (Mus musculus [19]): 4.2; Activity (Mus musculus [20]): 4.2; Activity (Mus musculus [21]): 4 |
| CC1(c2ccccc2)NC(=O)N(CCCN2CCN(c3cccc(Cl)c3)CC2)C1=O (racemic) | Antagonist | 0.029 | 0.312 | 3.9 | – | – | Activity [22]: inactive |
| O=C1NC(c2ccccc2)(C2CC2)C(=O)N1CCCN1CCN(c2ccccc2)CC1 (racemic) | – | 0.067 | 0.1 | – | – | – | Activity [22]: inactive; Activity [18]: inactive |
| COc1ccccc1N1CCN(CCCN2C(=O)NC(c3ccccc3)(C3CC3)C2=O)CC1 (racemic) | – | 0.011 | 0.71 | – | – | Agonist | Activity [18]: inactive |
| CN(C)CCCN1c2ccccc2CCc2ccccc21 [IMIPRAMINE] | – | – | – | – | – | – | Activity (Mus musculus [23]): 141.6; Activity (Mus musculus [24]): 94.4; Time (Mus musculus [25]): 149.1 s; Activity (Mus musculus [26]): 89.1; Time (Mus musculus [27]): 107.8 s; Activity (Mus musculus [28]): 208.7 |
